Molecules are shown by their SMILES.

Data set [1] can be described thus: Inhibition of pyroglutamylaminopeptidase at a dose of 8.32 mM relative to Pyrrolidin-2-one-CO-Gly-Ile. To be noted: 8320 µM. The method in brief: (§1)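 Enzyme purchased commercially, 5.5 units per digestion in pH 8.0 phosphate deblocking buffer (5% glycerol, 5 mM DTT, 10 mM EDTA, N2/Ar-purged). Preincubated 3 min at 37 °C, then substrate plus Leu internal standard added with the inhibitor at the stated level and digested 180 min at 37 °C. Gly-Ile released was quantitated by amino acid analysis. Values are cleavage relative to the uninhibited digest (set to 1.0), from a single experiment.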

Data set [2] in a line: Inhibition of pyroglutamylaminopeptidase at a dose of 16.64 mM relative to 2-Oxo-hexahydro-pyrimidine-4-carboxylic acid. To be noted: 16640 µM. Summed up: as §1
Data set [3] can be described thus: Inhibition of pyroglutamylaminopeptidase at a dose of 16.64 mM relative to Pyrrolidin-2-one-CO-Gly-Ile. To be noted: 16640 µM. Summed up:
as §1

Data set [4] can be described thus: Inhibition of pyroglutamylaminopeptidase at a dose of 8.32 mM relative to 2-Oxo-hexahydro-pyrimidine-4-carboxylic acid. To be noted: 8320 µM. Summed up:
as §1

Data set [5] in a line: Inhibition of pyroglutamylaminopeptidase at a dose of 13.02 mM relative to 2-Oxo-hexahydro-pyrimidine-4-carboxylic acid. To be noted: 13020 µM. Summed up: as §1
Data set [6] in a line: Inhibition of pyroglutamylaminopeptidase at a dose of 13.02 mM relative to Pyrrolidin-2-one-CO-Gly-Ile. To be noted: 13020 µM. The method in brief:
as §1

Data set [7] is described as follows: Inhibition of pyroglutamylaminopeptidase at a dose of 6.51 mM relative to 2-Oxo-hexahydro-pyrimidine-4-carboxylic acid. To be noted: 6510 µM. The method in brief: as §1
A short description of data set [8]: Inhibition of pyroglutamylaminopeptidase at a dose of 6.51 mM relative to Pyrrolidin-2-one-CO-Gly-Ile. To be noted: 6510 µM. The method in brief:
as §1

With `O=C1NCCC(C(=O)O)N1` (configuration not stated), the Hydrolysis rate in data set [1] amounted to 0.889; in data set [2], 0.752; in data set [3], 0.884; in data set [4], 0.86.

Take `O=C1CC[C@@H](C(=O)O)N1` [PIDOLIC ACID]: the Hydrolysis rate in data set [5] was 0.093; in data set [6], 0.333; in data set [7], 0.206; in data set [8], 0.586.

Take `O=C1NCC(C(=O)O)N1` (configuration not stated): the Hydrolysis rate in data set [5] was 0.308; in data set [6], 0.707; in data set [7] it was 0.533; in data set [8] it was 0.854.

The record behind these values is ChEMBL document CHEMBL1123060, “Substrate specificity of pyroglutamylaminopeptidase” (J Med Chem, 1985).
